Active and inactive are the calls of the source. The calls are words filed in the database; no cut-off is given here.
Columns and labels:
[1] = Cytotoxicity against African green monkey Vero cells assessed as decrease in cell viability after 72 hrs by neutral red dye uptake assay; type: cell-based; conditions: chlorocebus sabaeus
Procedure, shortened: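 Vero cells were exposed to a range of compound concentrations for 72 h. Viability was read by Neutral Red dye uptake, six replicates.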

[2] = test system: dengue virus type 2; experiment: Antiviral activity against Dengue virus 2 prototype 16681 infected in African green monkey Vero cells assessed as inhibition of viral RNA replication at 100 uM after 72 hrs in presence of 100 uM of HINT1 inhibitor […] by qPCR method; type: functional, organism-based
Procedure, shortened: (§1)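 Vero cells infected with DENV-2 (moi = 0.2), then treated with 100 μM compound, alone or together with 100 μM TrpGc (HINT1 inhibitor). After 72 h, supernatant RNA was extracted and viral progeny quantified by DENV-2-specific qPCR. Replication is expressed as percentage of the untreated infected control. Mean of four independent experiments.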

[3] = test system: dengue virus type 2; experiment: Antiviral activity against Dengue virus 2 prototype 16681 infected in African green monkey Vero cells assessed as inhibition of viral RNA replication at 100 uM after 72 hrs by qPCR method; type: functional, organism-based; procedure, shortened: as §1
[4] = test system: dengue virus type 2; experiment: Antiviral activity against Dengue virus 2 prototype 16681 infected in Vero cells assessed as inhibition of virus induced cytopathic effect by plaque assay; conditions: prototype 16681, Vero
[5] = test system: dengue virus type 2; experiment: Antiviral activity against Dengue virus 2 New Guinea assessed as inhibition of virus induced cytopathic effect by neutral red dye uptake assay; type: functional, organism-based
[6] = Drug metabolism assessed as half life for ((2R,3R,4R,5R)-5-(2-amino-6-oxo-1,6-dihydro-9H-purin-9-yl)-3,4-dihydroxy-4-methyltetrahydrofuran-2-yl)methyl hydrogen (2-(1H-indol-3-yl)ethyl)phosphoramidate formation in HEPES buffer at pH 7.4 by RP-HPLC analysis; type: physicochemical
Procedure, shortened: (§2)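 Diester prodrug incubated at 37 °C in 20 mM HEPES buffer, pH 7.4 or pH 2.0. Removal of the 2-(methylthio)ethyl group, giving the monoester phosphoramidate, was followed over time by reversed-phase HPLC. The half-life was derived from the conversion time course.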

[7] = Drug metabolism assessed as half life for ((2R,3R,4R,5R)-5-(2-amino-6-oxo-1,6-dihydro-9H-purin-9-yl)-3,4-dihydroxy-4-methyltetrahydrofuran-2-yl)methyl hydrogen (2-(1H-indol-3-yl)ethyl)phosphoramidate formation in HEPES buffer at pH 2 by RP-HPLC analysis; type: physicochemical; procedure, shortened: as §2

Row | Structure (SMILES) | CC50 at 72 h [1] [µM] | inhibition [2] | inhibition [3] | IC50 [4] [µM] | EC50 [5] [µM] | t1/2 [6] [h] | t1/2 [7] [h]
1 | C[C@@]1(O)[C@H](O)[C@@H](COP(=O)(O)NCCc2c[nH]c3ccccc23)O[C@H]1n1cnc2c(=O)[nH]c(N)nc21 | > 200 | inactive | Active | 6.84 |  |  | 
2 | C[C@@]1(O)[C@H](O)[C@@H](CO)O[C@H]1n1cnc2c(=O)[nH]c(N)nc21 [2'-B-METHYL-GUANOSINE] | > 200 |  |  | 8.14 | 13.6 |  | 
3 | CSCCOP(=O)(NCCc1c[nH]c2ccccc12)OC[C@H]1O[C@@H](n2cnc3c(=O)[nH]c(N)nc32)[C@](C)(O)[C@@H]1O (some centres undefined) | > 200 | inactive | Active | 1.59 |  | 4.5 | 3.78
4 | C[C@@]1(O)[C@H](O)[C@@H](CO)O[C@H]1n1cnc2c(N)ncnc21 |  |  |  |  | 4 |  | 

Source: ChEMBL document CHEMBL4130454, “Anchimerically Activatable Antiviral ProTides” (ACS Med Chem Lett, 2017)
